Source: paper PMC2886848 (Science (New York, N.Y.), 2009)
Entries after “also recorded” stand apart in the source; their conditions may differ.

What was measured:
BT549 cells [1] = assay: time course of cell viability in BT549 cells; assay type: cell-based; settings: 25 μM 1541, 1541C, 1541D; 1 μM STS; 100 μM etoposide; 1541 and STS after 4 hours
How it was run: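 p53-deficient BT549 breast cancer cells (2,000) were exposed to 25 μM test compound or either of two analogs, 1 μM staurosporine, 100 μM etoposide or DMSO (final 0.5%). Cell viability was assayed at 2, 4, 6, 8, 12 and 24 h.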

BT549 cells [2] = assay: time course of DEVDase activity in BT549 cells; assay type: cell-based; settings: 25 μM 1541, 1 μM STS
How it was run: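 p53-deficient BT549 breast cancer cells (2,000) were treated with 25 μM test compound or analogs, 1 μM staurosporine, 100 μM etoposide or DMSO (final 0.5%). Executioner caspase (DEVDase) activity was measured at 2, 4, 6, 8, 12 and 24 h.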

BT549 cells [3] = assay: cytochrome C release in cytoplasmic extracts of BT549 cells; assay type: cell-based; settings: 25 μM 1541, 1 μM STS, harvested every 3 hours
[4] = tested on: wild type (A3) Jurkat cells; assay: cell viability of wild type; assay type: cell-based, human; settings: 25 μM 1541, 1 μM STS, 100 ng/ml FasL
How it was run: (§1)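 Wild-type (A3) and caspase-8-deficient (I9.2) human Jurkat cells (100,000 cells) were exposed to 25 μM test compound, 1 μM staurosporine or 100 ng/ml FasL. Cell viability was assayed every 2 hours.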

[5] = tested on: caspase-8 deficient Jurkat cells (I9.2); assay: cell viability of caspase-8 deficient; assay type: cell-based, human; settings: 25 μM 1541, 1 μM STS, 100 ng/ml FasL
How it was run: as §1

[6] = tested on: wild type murine embryonic fibroblasts (MEF); assay: histone ELISA apoptosis assay in wild type MEFs; assay type: cell-based; settings: 1 μM STS, 25 μM 1541, 12 hours
How it was run: (§2)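 Wild-type and Bak−/−/Bax−/− double-knockout murine embryonic fibroblasts (5,000 cells) were treated at 37 °C with 1 μM staurosporine, 25 μM test compound or DMSO (final 0.5%). Apoptosis was measured after 12 h by histone sandwich ELISA on lysates, which detects histone solubilisation from DNA fragmentation.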

[7] = tested on: Bak−/−/Bax−/− double knockout (DKO MEFs); assay: histone ELISA apoptosis assay in Bak−/−/Bax−/− DKO MEFs; assay type: cell-based, murine; settings: 1 μM STS, 25 μM 1541, 12 hours
How it was run: as §2

BT549 cells [8] = assay: protection against 1541-induced apoptosis with caspase inhibitors in BT549 cells; assay type: cell-based; settings: preincubation with inhibitor 0.78 to 100 μM, then 25 μM 1541, 24 hours
How it was run: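 BT549 cells (2,500) were preincubated overnight with Biotin-DEVD-FMK (caspase-3/-7 inhibitor) or Biotin-VAD-FMK (pan-caspase inhibitor) at 0.78 to 100 μM. Cells were then switched to fresh medium containing 25 μM test compound plus the same inhibitor concentration. Viability was assayed after 24 h at 37 °C.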

procaspase-3 [9] = target: T1, procaspase-3 (Homo sapiens, UniProt P42574); assay: procaspase-3 autoproteolytic activation, fluorogenic Ac-DEVD-AFC activity assay; assay type: biochemical
T1 sequence (P42574 1-277): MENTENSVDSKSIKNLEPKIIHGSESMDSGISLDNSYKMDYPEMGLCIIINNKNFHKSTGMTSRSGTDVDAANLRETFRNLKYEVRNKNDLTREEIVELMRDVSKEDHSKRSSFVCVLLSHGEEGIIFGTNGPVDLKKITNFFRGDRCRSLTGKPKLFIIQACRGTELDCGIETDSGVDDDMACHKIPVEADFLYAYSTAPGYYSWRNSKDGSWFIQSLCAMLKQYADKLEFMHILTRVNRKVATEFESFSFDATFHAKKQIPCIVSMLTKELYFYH

procaspase-7 = procaspase-7 activation, fluorogenic Ac-DEVD-AFC activity assay; assay type: biochemical; settings: procaspase-7 100 nM; 1 nM granzyme B, 25 μM 1541 or 100 μM PAC-1
How it was run: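 Procaspase-7 (100 nM) was incubated at 37 °C with 1 nM granzyme B, DMSO, 100 μM reference procaspase activator or 25 μM test compound. Activity was sampled every 20 minutes by adding fluorogenic substrate Ac-DEVD-AFC.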

C163A procaspase-3 = assay: cleavage of inactive C163A procaspase-3 by granzyme B; assay type: biochemical; settings: C163A 250 nM, granzyme B 0.5 nM, alone or with 1541 25 μM
[10] = tested on: procaspase-3 mutants (S198A, T199A and S205A); assay: activation of procaspase-3 alanine mutants; assay type: biochemical; settings: 5 hours, 25 μM 1541 or 1 nM granzyme B, 37 °C
How it was run: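 Wild-type procaspase-3 and active-site alanine mutants (S198A, T199A, S205A), chosen by alanine scanning near the active site, were incubated 5 h at 37 °C with 25 μM test compound, 1 nM granzyme B or DMSO. Activation was sampled by kinetic assays started with fluorogenic substrate Ac-DEVD-AFC.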

procaspase-6 [11] = target: T2, procaspase-6 (Homo sapiens, UniProt P55212); settings: cited from earlier work
T2 sequence (P55212 1-293): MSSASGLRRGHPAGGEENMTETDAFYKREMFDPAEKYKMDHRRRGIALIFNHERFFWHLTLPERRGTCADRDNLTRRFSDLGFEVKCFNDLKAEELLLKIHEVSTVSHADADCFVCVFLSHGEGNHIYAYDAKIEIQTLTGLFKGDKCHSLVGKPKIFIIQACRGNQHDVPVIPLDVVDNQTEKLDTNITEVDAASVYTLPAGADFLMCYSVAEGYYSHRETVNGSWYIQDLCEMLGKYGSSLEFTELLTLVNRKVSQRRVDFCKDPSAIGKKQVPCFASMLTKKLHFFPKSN

procaspase-6 [12] = target: T2, procaspase-6; assay: procaspase-6 activation, fluorogenic Ac-VEID-AFC activity assay; assay type: biochemical
procaspase-3 [13] = target: T1, procaspase-3; settings: caused through chelation of inhibitory zinc ion in some assay buffers; cited from earlier work

In the case of CN[C@@H]1C[C@H]2O[C@@](C)([C@@H]1OC)n1c3ccccc3c3c4c(c5c6ccccc6n2c5c31)C(=O)NC4 [STS, staurosporine], the “induction of apoptosis / cell death in BT549 (in words)” value (BT549 cells [1]) is reported as “near complete apoptosis”, the “DEVDase activity in BT549 (in words)” value (BT549 cells [2]) is reported as “significantly higher” and the “time of peak DEVDase activity” value (BT549 cells [2]) is reported as 8 h. The “mitochondrial cytochrome C release (in words)” value (BT549 cells [3]) was “much greater and more rapid mitochondrial cytochrome C release”, the “apoptosis in wild type Jurkat cells (in words)” value [4] was “comparable to 1541” and the “apoptosis in caspase-8 deficient Jurkat cells (in words)” value [5] was “somewhat slower”. For the same molecule, the “apoptosis in wild type MEFs (in words)” value [6] was “susceptible” and the “apoptosis in DKO MEFs (in words)” value [7] was “completely resistant”.

In the case of DEVD-FMK, the “block of 1541-induced apoptosis (in words)” value (BT549 cells [8]) is reported as “completely blocked apoptosis”.

In the case of “granzyme B: a natural proteolytic activator of procaspase-3”, the “time to full activation of the zymogen” value (procaspase-3 [9]; 1 nM granzyme B, procaspase-3 100 nM) is reported as at most 90 min, the “activation of procaspase-7 (in words)” value (procaspase-7) is reported as “robustly activated and fully processed” and the “cleavage of C163A procaspase-3 after 30 minutes” value (C163A procaspase-3) is reported as ~ 10%. For the same molecule, the “cleavage of C163A procaspase-3 after 60 minutes” value (C163A procaspase-3) was 20%, the “activation of S198A, T199A and S205A procaspase-3 (in words)” value [10] was “efficiently activated; also recorded: wild type activity” and the “activation of procaspase-6 by granzyme B (in words)” value (procaspase-6 [11]) was “resistant”.

In the case of C=CCc1cccc(/C=N/NC(=O)CN2CCN(Cc3ccccc3)CC2)c1O [PAC-1], the “activation of procaspase-3 (in words)” value (procaspase-3 [9]) is reported as “no detectable increase in activity or self-proteolysis”, the “activation of procaspase-6 (in words)” value (procaspase-6 [12]) is reported as “no detectable increase in activity or self-proteolysis” and the “activation of procaspase-7 (in words)” value (procaspase-7) is reported as “no detectable increase in activity or self-proteolysis”. For the same molecule, the “activation of procaspase-3 seen for PAC-1” value (procaspase-3 [13]) was ~ 2 fold.

With COc1cc([C@@H]2c3cc4c(cc3[C@@H](O[C@@H]3O[C@@H]5CO[C@@H](C)O[C@H]5[C@H](O)[C@H]3O)[C@H]3COC(=O)[C@H]23)OCO4)cc(OC)c1O [etoposide] the “induction of apoptosis / cell death in BT549 (in words)” value (BT549 cells [1]) was “much slower apoptosis”.

B1: FasL: a specific inducer of the extrinsic pathway (protein, UniProt P48023 130-281, looked up)
Tumor necrosis factor ligand …: QIGHPSPPPEKKELRKVAHLTGKSNSRSMPLEWEDTYGIVLLSGVKYKKGGLVINETGLYFVYSKVYFRGQSCNNLPLSHKVYMRNSKYPQDLVMMEGKMMSYCTTGQMWARSSYLGAVFNLTSADHLYVNVSELSLVNFEESQTFFGLYKL
For B1, the “apoptosis in wild type Jurkat cells (in words)” value [4] was “active” and the “apoptosis in caspase-8 deficient Jurkat cells (in words)” value [5] was “not in caspase-8 deficient cells”.
